KCNQ1 act = potentiators or activators of KCNQ1 channel, primary screen, cell-based, thallium flux, high-throughput. Potassium voltage-gated channel subfamily KQT member 1 (Homo sapiens), P51787. CHO-K1 KCNQ1, thallium flux FluxOR fluorescence; hits give high values. B-score at 10 µM. actives 0.35% (n = 310,000). AID 2648, 2010;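 active = fluorescence ratio B-score, a plate-corrected score, at least three library SD, with initial intensity B-score within 5 SD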
Target sequence (P51787 whole entry, looked up): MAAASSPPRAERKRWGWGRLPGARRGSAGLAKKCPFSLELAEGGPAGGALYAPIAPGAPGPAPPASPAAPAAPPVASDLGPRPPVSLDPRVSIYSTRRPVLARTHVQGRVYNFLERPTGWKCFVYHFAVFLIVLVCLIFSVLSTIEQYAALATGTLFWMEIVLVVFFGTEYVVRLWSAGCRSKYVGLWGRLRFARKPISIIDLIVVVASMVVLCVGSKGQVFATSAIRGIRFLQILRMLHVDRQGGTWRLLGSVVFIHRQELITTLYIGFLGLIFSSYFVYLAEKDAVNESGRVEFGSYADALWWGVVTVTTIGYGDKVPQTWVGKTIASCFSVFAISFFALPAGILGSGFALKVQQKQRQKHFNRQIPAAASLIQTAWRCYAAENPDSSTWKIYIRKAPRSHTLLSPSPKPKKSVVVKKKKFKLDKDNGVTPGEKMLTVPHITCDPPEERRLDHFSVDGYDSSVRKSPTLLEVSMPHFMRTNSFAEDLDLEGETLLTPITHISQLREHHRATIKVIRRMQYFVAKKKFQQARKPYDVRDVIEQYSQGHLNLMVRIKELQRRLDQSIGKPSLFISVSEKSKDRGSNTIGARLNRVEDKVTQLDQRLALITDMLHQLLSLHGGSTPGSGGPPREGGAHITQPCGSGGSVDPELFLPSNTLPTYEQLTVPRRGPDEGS
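Assay system: stable KCNQ1 CHO-K1 line; medium: assay buffer, equal DMSO in all wells; timing: 90 min dye loading and 20 min compound exposure, both at room temperature; technique: kinetic FluxOR thallium fluorescence, 10-s 1-Hz baseline, 110-s post-stimulus read; read-out basis: B score of baseline-normalized fluorescence ratio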
KCNK3 block = human KCNK3 channel inhibitors, primary screen, CHO cells, FluxOR thallium flux, B-score. Potassium channel subfamily K member 3 (Homo sapiens), O14649. FluxOR fluorescence; hits give low values. B-score at 10 µM. actives 0.84% (n = 340,000). AID 602410, 2012;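 active = B-score under library mean minus 4 SD, starting fluorescence ratio at most library mean plus 5 SD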;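 note: more negative B-score means stronger inhibition of thallium flux through KCNK3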
Cl transport mod = KCC2 cotransporter modulators, thallium flux, primary screen, cell-based, HEK293 KCC2, FluoZin-2 fluorescence, MLSMR. Solute carrier family 12 member 5 (Homo sapiens), Q9H2X9. KCC2 cells, thallium flux FluoZin-2 fluorescence. B-score of Tl+ flux slope (higher = more flux/activation; lower = inhibition) at 10 µM. actives 2.2% (n = 190,000). AID 1456, 2008;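 active = thallium flux slope and its plate-corrected score both differing from the plate sample mean at a set confidence after two filtering rounds, in either direction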;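 note: slope of fluorescence scaled to starting intensity during 10 to 20 s after thallium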
KCNQ1 block = inhibitors of human KCNQ1 channel, primary screen, cell-based, thallium flux, high-throughput | Potassium voltage-gated channel subfamily KQT member 1 (Homo sapiens), P51787 | CHO-K1 KCNQ1, FluxOR thallium flux fluorescence; hits give high values | B-score at 10 µM | actives 1.3% (n = 310,000);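 active = compounds whose thallium flux B-score, printed positive for inhibition, exceeds three library SD while starting fluorescence stays within three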;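 note: channel opened by potassium depolarization with thallium stimulus after 20 min compound exposure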
hERG protect = hERG rescue from dofetilide block, primary screen, cell-based, CHO-hERG, FluxOR thallium flux, dofetilide IC70. Voltage-gated inwardly rectifying potassium channel KCNH2 (Homo sapiens), Q12809. dofetilide IC70 present. activation (rescue from dofetilide block), less the hit threshold, % at 10 µM. actives 0.51% (n = 310,000). AID 1511, 2009;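 active = activation above the mean of controls blocked by dofetilide plus 5 SD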;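 note: thallium influx through hERG after potassium depolarization seen as dye fluorescence rise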
KCNK9 block = KCNK9 potassium channel inhibitors, primary screen, HEK293 cells, thallium flux; AID 488922, 2010; actives 1.2% (n = 310,000); FluxOR thallium flux fluorescence; hits give low values; B-score at 10 µM; Potassium channel subfamily K member 9 (Homo sapiens), Q9NPC2;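 active = ratio B-score over 3 SD below the library mean, with starting fluorescence within 5 SD of its mean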;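 note: negative B-score means less thallium flux so channel inhibition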
Starred values were filed as active, the others as inactive; i = inactive; · = not tested or not shown; ! = repeats disagree. Sampled rows, rich in hits. Any-hit rate of the full collection: about 4.1%.

SMILES	KCNQ1 act	KCNK3 block	Cl transport mod	KCNQ1 block	hERG protect	KCNK9 block
COC(=O)C1=C(c2ccc(S(C)(=O)=O)cc2)C[C@@H]2CC[C@H]1N2C(=O)NC1CCCCC1	i	i	·	i	5.8*	i
O=C(Cn1ncn2c(cc3cc(F)ccc32)c1=O)N1CCC2(CC1)OCCO2	i	i	·	i	-3.1	i
CCOC(=O)c1cccc(-[n+]2c(-c3ccccc3)cc(-c3ccccc3)cc2-c2ccccc2)c1	i	i	·	13*	-38.1	i
CN1/C(=C\C=C2C(=O)NC(=S)NC2=O)C(C)(C)c2ccccc21	i	i	-4.63*	i	-8.2	i
CCOC(=O)c1ccc(-[n+]2c(-c3ccccc3)cc(-c3ccccc3)cc2-c2ccccc2)cc1	i	i	·	12*	-40.7	i
COc1ccc(-c2nc3ccc(C(=O)N4CCC5(CC4)OCCO5)cc3nc2-c2ccc(OC)cc2)cc1	i	i	·	6*	-6.9	i
CC1CN1P(=O)(Oc1ccccc1)N1CC1C (configuration not stated)	·	i	·	·	·	·
O=C1NC(=S)NC(=O)C1c1ccccc1	·	i	·	·	·	·
CC(C)Oc1cccc(NC(=O)c2cccn(Cc3ccc4c(c3)OC(F)(F)O4)c2=O)c1	i	i	-0.129	7*	-14.3	-7.94*
CC1CN=C(Nc2cccc3ccccc23)S1 (configuration not stated)	i	i	·	i	-10.9	-8.03*
c1cc2c(cc1CCNC1C3CC4CC(C3)CC1C4)OCO2 (configuration not stated)	i	i	·	6*	-5.3	i
CCC1C2Cc3ccc(O)cc3C1(CC)CCN2C (configuration not stated)	·	i	·	·	·	·
COC1=CC2[C@@H]3Cc4ccc(OC)c(O)c4[C@]2(CCN3C)CC1=O (some centres not stated)	·	i	·	·	·	·
c1ccc(CC(NCc2ccco2)c2ccccc2)cc1 (configuration not stated)	i	i	0.437	6*	-15.2	i
C[n+]1c(-c2ccccc2)cc(-c2ccc(Cl)cc2)cc1-c1ccccc1	i	i	0.028	i	-23.2	i
O=C(c1cccc(Cl)c1)C1CCCN(Cc2cccc3cnccc23)C1 (configuration not stated)	i	i	-1.03	i	-10.6	i
c1ccc(-c2cc(-c3ccccc3)[n+](-c3ccccc3)c(-c3ccccc3)c2)cc1	i	-10.2*	-1.48	13*	-35.3	i
COC(=O)C1=C(c2ccc(Cl)c(C(F)(F)F)c2)C[C@@H]2CC[C@H]1N2C(=O)NCCOc1ccc(OC)cc1	·	i	·	·	·	·
CC12CCC3C(CCC4(O)CC(O)CCC34C=NO)C1(O)CCC2C1=COC(=O)C1 (configuration not stated)	·	i	·	·	·	·
Cc1cc2c(C(C)C)c(O)c(O)c(C=O)c2c(O)c1-c1c(C)cc2c(C(C)C)c(O)c(O)c(C=O)c2c1O	·	·	-7.15*!	·	·	·
CN(C)c1ccc(-[n+]2c(-c3ccccc3)cc(-c3ccccc3)cc2-c2ccccc2)cc1	i	-9*	-0.859	12*	-34.9	i
CNC(=O)c1cccn(Cc2ccc(C(F)(F)F)cc2)c1=O	i	i	-0.00506	i	-2.4	i
Cc1ccc(-c2cc(-c3ccc(C)cc3)[n+](-c3ccc(C(=O)[O-])cc3)c(-c3ccc(C)cc3)c2)cc1	i	i	·	8*	-47.5	i
CCOP(=S)(OCC)Oc1nc(Cl)c(Cl)cc1Cl	·	-9.1*	·	·	·	·
Cc1ccc(OCC(=O)N2CCCC(N3CCN(c4ccc(F)cc4)CC3)C2)cc1 (configuration not stated)	i	i	·	i	-14.7	i
CCOc1ccc(-n2c(-c3ccoc3)nc3ccccc3c2=O)cc1	i	i	-1.56	i	-12.8	i

Screens as filed in PubChem BioAssay.
